# The list is not random: actives were taken first. Their share in the collection is about 1.1%.
# PMI act: activators of human PMI, primary screen, biochemical, fluorescence intensity, near-Km mannose 6-phosphate; Mannose-6-phosphate isomerase (Homo sapiens), P34949; purified human PMI, coupled resazurin fluorescence, 20 min; active compounds read high; 1 = vehicle control, 0 substrate-free wells; activation factor at 20 µM; actives 0.005% (n = 190,000); AID 1214, 2008;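 active = activation factor of 2 or more at 20 µM, relative to plate controls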
# Target sequence (P34949 whole entry, looked up): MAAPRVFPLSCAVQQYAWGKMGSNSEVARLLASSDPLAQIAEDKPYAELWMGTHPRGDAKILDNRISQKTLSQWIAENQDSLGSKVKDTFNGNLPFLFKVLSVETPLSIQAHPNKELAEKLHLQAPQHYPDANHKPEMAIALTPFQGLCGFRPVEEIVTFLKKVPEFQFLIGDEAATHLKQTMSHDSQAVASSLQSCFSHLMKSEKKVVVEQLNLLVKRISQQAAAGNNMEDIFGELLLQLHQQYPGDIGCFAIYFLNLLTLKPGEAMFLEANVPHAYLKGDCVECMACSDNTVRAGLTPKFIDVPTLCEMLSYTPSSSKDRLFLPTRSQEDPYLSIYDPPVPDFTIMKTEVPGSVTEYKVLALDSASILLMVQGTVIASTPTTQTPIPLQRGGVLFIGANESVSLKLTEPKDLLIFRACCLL
# Diaphorase act: compounds boosting diaphorase resazurin reduction – biochemical, uHTS, resorufin fluorescence, counter-screen for diaphorase-coupled primary assays, primary screen. Diaphorase/resazurin coupled assay, 16 min; active compounds read high; 1 = vehicle wells, 0 = NADH-free wells. AID 1229, 2008. activation factor at 20 µM. actives 0.005% (n = 190,000);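 active = diaphorase activity raised at least twofold by the compound at 20 µM; inactive = activation factor below 2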
#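 Material: Clostridium kluyveri diaphorase, purified enzyme; Quantity: enzyme 0.07 U/mL final; Medium: HEPES pH 7.4 buffer with MgCl2 and Tween 20; Dosing: single compound dose of 20 µM, 1% DMSO final; Schedule: 16 min reaction at room temperature; Measured by: red resorufin fluorescence at 544/590 nm excitation/emission.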
# Diaphorase inh: diaphorase inhibitors and chemical oxidizers, primary screen, counter-screen for diaphorase-coupled primary assays, biochemical, uHTS, resorufin fluorescence | diaphorase resazurin-to-resorufin fluorescence, NADH, 16 min; bacterial (C. kluyveri) enzyme, not human | inhibition, % at 20 µM | actives 0.69% (n = 190,000) | AID 1217, 2008;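 active = primary screen inhibition at 20 µM above a set limit, cut at about 50% in these data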;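 note: plate controls were DMSO with full reaction for no effect and wells lacking NADH for full effect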
#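 Test system: bacterial diaphorase enzyme (C. kluyveri); Quantity: 0.14 U/mL diaphorase, enzyme working solution; Times: reaction incubation of 16 min at room temperature; Measured by: fluorescence of resorufin formed from resazurin, Ex 544/Em 590 nm; Benchmarks: positive control minus NADH, DMSO neutral control.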
# PMI act satM6P: human PMI activators, high substrate, primary screen, biochemical, fluorescence intensity, near-saturating mannose 6-phosphate; coupled PMI enzyme assay, resazurin fluorescence, 20 min; active compounds read high; 1 = untreated enzyme, 0 = substrate-free blank; activation factor at 20 µM; actives 0.34% (n = 190,000); AID 1216, 2008;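 active = activation factor of 2 or more at 20 µM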
#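 assay system = human phosphomannose isomerase with PGI, G6PDH, diaphorase coupling enzymes | quantity = 15 ng/mL PMI | incubation = enzyme reaction with compound 20 min at room temperature | medium = HEPES pH 7.4 buffer with MgCl2 and Tween-20 | compound dosing = one concentration, 20 µM, in 1% DMSO | measured by = Diaphorase-driven resazurin-to-resorufin fluorescence, excitation 544, emission 590 nm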
# G6PDH CS: L. mesenteroides G6PDH inhibitors, counter-screen for G6PDH-coupled screening assays, biochemical, Leuconostoc mesenteroides enzyme; glucose-6-phosphate dehydrogenase [Leuconostoc mesenteroides]; Purified L. mesenteroides G6PDH, diaphorase/resazurin coupled fluorescence, 45 min; inhibition, % at 5 µM; actives 0.12% (n = 200,000); AID 1020, 2008; in the data active = inhibition above about 50%
# * marks the source's active call; other numbers are inactive results.
SMILES,PMI act,Diaphorase act,Diaphorase inh,PMI act satM6P,G6PDH CS
COc1ccc(C(=O)/C=C/c2ccc(O)cc2)cc1,0.9,0.7,25,0.9,8
CC(=O)n1cc([C@@H]2C=C(C(=O)N3CCN(Cc4ccccc4)CC3)O[C@H](OCc3ccc(CO)cc3)C2)c2ccccc21,0.9,0.4,59*,0.8,16
COc1ccc(CC(=O)Nc2cc(C)ccn2)cc1,0.9,0.8,16,0.9,17
O=c1[nH]cnc2scc(-c3ccccc3)c12,1,0.9,13,1,4
N#CC(C#N)=Cc1cccn1-c1ccc(S(N)(=O)=O)cc1,1,1,-3,1,9
COc1cc(OC)cc(C(=O)NC(=S)Nc2ccc(Cl)c(C(=O)O)c2)c1,1,0.7,28,1,-2
O=C(CN1CCN(c2ccccc2O)CC1)Nc1cccnc1Cl,1,0.9,7,0.8,-3
Cc1sc(NC(=O)CCCC(=O)O)c(C(N)=O)c1-c1ccccc1,1,1,1,1.1,1
Cc1cc(C(=O)Cn2nc(C(=O)O)c3ccccc3c2=O)c(C)n1-c1ccc(F)cc1,1,0.8,18,0.9,-6
C/C(=N\Nc1cccc(C(F)(F)F)c1)c1ccc(O)cc1,1.6,0.8,23,2.1*,-3
CC(C)OCCCN1CN(S(=O)(=O)c2ccc(Cl)cc2)c2nc3ccccc3nc21,1.4,0.8,16,2*,11
CCOC(=O)c1ccc(NC(=O)N2CCN(c3cccc(OC)c3)CC2)cc1,0.9,0.8,22,0.9,-1
COc1cc(CN2CCNC(=O)C2CC(=O)O)cc(OC)c1 (stereo unspecified),1,0.2,85*,1,-1
C=CCn1c(O)c(N=Nc2ccccc2C)c2ccccc21,1.7,0.9,8,2.2*,7
CC1=NN(c2ccccc2)C(=O)C1,1.1,0.9,9,1.1,5
Fc1ccc(N/N=C2/CC(c3ccccc3)Oc3ccccc32)c(F)c1 (stereo unspecified),1.7,0.9,13,2.5*,1
CCC1(C)Cc2sc3c(=O)[nH]c(=S)[nH]c3c2CO1 (stereo unspecified),1,0.2,84*,1,9
S=c1[nH]nc(C2CCCCC2)n1/N=C/C(Cl)=C\c1ccccc1,0.8,0.7,25,0.8,-38
CCN(CC)S(=O)(=O)c1cccc(-c2n[nH]c(=S)n2/N=C/c2ccc(Br)cc2)c1,1,0.9,9,1.1,-5
Cc1ccc2nsnc2c1S(=O)(=O)N(Cc1cc2cccc(C)c2[nH]c1=O)CC1CCCO1 (stereo unspecified),0.9,0.9,13,0.9,-10
CCCn1c(N)c(C(=O)COC(=O)c2c(C)noc2C)c(=O)n(C)c1=O,1,0.8,20,1,8
COc1cc(-c2nc(S(=O)(=O)c3ccc(C)cc3)c(N(C)C)o2)cc(OC)c1OC,1.5,1,4,2*,-4
CSc1nc(-c2ccccc2)nc(SC)c1C(C)=O,0.9,1,2,1,4
Cc1ccc2nc3sc(C(=O)N4CCOCC4)c(N)c3cc2c1,1.5,0.9,15,2*,2
Cc1ccc(N2NC3(CCN(C(N)=O)CC3)NC2=O)cc1,1.6,0.9,13,2.3*,-2
SMILES,PMI act,Diaphorase act,Diaphorase inh,PMI act satM6P,G6PDH CS
COc1cc([N+](=O)[O-])cc(/C=N/NC(=O)CC#N)c1O,0.7,0.5,51*,0.8,21
O=S(=O)(Nc1cc(Sc2ncn[nH]2)c(O)c2ccccc12)c1ccccc1,0,0.8,18,0.1,54*
Cc1ccc2c(CN3CCCc4ccccc43)cc(=O)oc2c1C,1.8,1,-3,2.3*,3
NNC(=O)C(Cc1ccccc1)NC(=O)OCc1ccccc1 (stereo unspecified),1.1,1.1,-12,1.1,-2
CCOC(=O)C1=C(C)N(C)C(=O)NC1c1cc2c(cc1[N+](=O)[O-])OCO2 (stereo unspecified),0.6,0.3,67*,0.6,8
Cc1cc(C)c(Nc2cc(S(=O)(=O)O)c(N)c3c2C(=O)c2ccccc2C3=O)c(C)c1,0.1,0.2,80*,0.6,-18
Cc1ccc(S(=O)(=O)N/N=C\c2ccc([N+](=O)[O-])o2)cc1,1.5,0.8,23,2.1*,-10
Nc1ccc(C(=O)N/N=C/c2sc(N3CCOCC3)nc2-c2ccccc2)cc1,1.1,0.9,14,1.2,-1
N#C/C(=C\c1ccc(-c2ccc(C(=O)O)cc2)o1)c1nc2ccccc2[nH]1,0.9,0.4,65*,0.8,11
Cc1cc(C)n(CCO)c(=O)n1,1.1,1,2,1.2,5
COC(=O)/C=C/c1ccc(OC(=O)c2ccncc2)cc1,1,0.9,12,1,11
COc1ccc(S(=O)(=O)NCCc2nnc3ccc(SCC(=O)Nc4nc(C)cs4)nn23)cc1,1,0.8,18,1,-3
O=C1CC(/C=C/c2ccncc2)=Nc2ccccc2N1,1.7,0.9,10,2.1*,3
Cc1nnc(Sc2cc(NCCCO)c([N+](=O)[O-])c3nonc23)s1,0.7,0.4,59*,0.6,22
COc1cc(C(=O)OCC(=O)NC(=O)C2CCCCC2)ccc1OC(F)F,1,0.9,14,0.9,3
O=c1c(O[C@@H]2O[C@H](CO)[C@H](O)[C@H](O)[C@H]2O)c(-c2ccc(O)c(O)c2)oc2cc(O)cc(O)c12,0.4,0.4,56*,0.5,28
CC1(C)Cc2[nH]c(=S)c(C#N)cc2CO1,1.4,1,2,1.5,0
CC(C)C(=O)NC(c1ccco1)c1ccc2cccnc2c1O (stereo unspecified),0.8,0.5,55*,0.6,21
NNC(=O)CNc1ccccc1Cl,1,0.5,54*,1,3
Cc1ccc(CN2CCN(C(=O)C3CCCO3)CC2)cc1 (stereo unspecified),1,1,1,1,-3
Cc1cccnc1Nc1nc(-c2ccc(O)cc2O)cs1,0.9,0.8,19,0.7,21
COc1ccc(C(=O)N/C(=C\c2cccc([N+](=O)[O-])c2)C(=O)Nc2cccc(C(=O)O)c2)cc1,1,0.9,5,0.9,10
Cc1c(N/N=C(\C#N)C(=O)c2ccccc2)c(=O)n(-c2ccccc2)n1C,1.6,1.1,-15,2.1*,-3

# Screening results deposited in PubChem by Sanford-Burnham Center for Chemical Genomics.
